Most compounds without a hit are left out; they make up all but 1.3% or so of the library.
NSD2 inh: blocks human histone methyltransferase NSD2. O96028. inhibition, % at 12.5 µM. actives 0.54% (n = 310,000). NSD2 peptide methylation, AlphaScreen, 120 min; in the data active = inhibition above about 50%
LEDGF integ inh: blocks HIV-1 LEDGF/p75-dependent DNA integration | inhibition, % at 3.7 µM | TR-FRET IN-LEDGF/p75 DNA integration, Eu/Cy5 | actives 0.64% (n = 370,000);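 active = inhibition above the screen-wide mean plus 3 SD, cut at about 13% in these data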;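 note: signal is the Cy5 over europium emission ratio at 671 and 618 nm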
TDP2 absorb: TDP2 (human) inhibition, absorbance primary screen; O95551; recombinant TDP2, T5PNP hydrolysis, p-nitrophenol absorbance 415 nm; inhibition, % at 12.8 µM; actives 0.34% (n = 370,000);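 active = inhibition above the mean of all tested compounds plus 3 SD, set per campaign, cut at about 25% in these data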
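Test system: Human TDP2 enzyme | Reagent: 5 mM T5PNP | Compound dosing: 12.8 µM single point, 1% DMSO | Incubation: Enzyme reaction with compound for 2 h at 37 °C | Technique: p-Nitrophenol epi absorbance | Read-out: % inhibition relative to enzyme-containing and enzyme-free wells | Benchmarks: High control without enzyme, low control DMSO plus TDP2 | Replicates: Singlicate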
UCH37 inh: blocks the human deubiquitinase UCH37; Q9Y5K5; purified proteasome/UCH37, Ub-AMC cleavage fluorescence; inhibition, % (no concentration beside the values); actives 0.33% (n = 330,000);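 active = mean inhibition over replicate wells above about 20%, limit read from the data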
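Material: human UCH37 enzyme supplied as purified proteasome complex. Measure: % inhibition of Ub-AMC cleavage fluorescence. Medium: pH 7.4 Tris-HCl (50 mM) with ovalbumin, ATP-MgCl2, DTT. Times: 30 min preincubation with enzyme, 25 min cleavage at room temperature. Detection: AMC fluorescence intensity at 355/460 nm.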
Casp6 inh: inhibitors of human caspase-6 | P55212 | actives 0.53% (n = 350,000) | purified caspase-6, Z-VEID-R110 cleavage fluorescence | AID 686996 | inhibition, % at 12.5 µM;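 active = mean inhibition across replicates at least about 35%, with every replicate also reaching that limit, limit read from the data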
Numbers stand for hits; i = inactive; nt = not tested or not shown.

SMILES | NSD2 inh | LEDGF integ inh | TDP2 absorb | UCH37 inh | Casp6 inh
O=C(O)CCC(=O)N1N=C(c2ccco2)CC1c1ccco1 (configuration not stated) | i | i | i | i | 41
COC(=O)c1cc(O)cc(OC)c1C(=O)c1c(O)cc(C)cc1O | nt | i | i | i | i
CCC(=O)N1CCC1(C)C(=O)Nc1ccc2c(c1)CCN2C(C)=O (configuration not stated) | i | i | i | nt | 48.6
O=C(NN=Cc1ccc(S(=O)(=O)O)o1)c1ccc2c(c1)OCO2 | nt | nt | nt | i | nt
O=C(NN=Cc1cc([N+](=O)[O-])c(N2CCOCC2)cc1N1CCOCC1)c1cccnc1 | nt | nt | nt | 23 | nt
COc1ccc(C(=O)c2no[n+]([O-])c2C(=O)c2ccc(OC)cc2)cc1 | nt | i | i | i | nt
COc1ccccc1/C=C/C=NNc1cccc(C(=O)O)c1 | nt | nt | nt | i | nt
CCNC(=O)CC1S/C(=N/N=C(C)c2ccccc2)NC1=O (configuration not stated) | nt | nt | nt | i | nt
CCC12CCCN3CCc4c(n(c5ccccc45)C(O)(C(=O)OC)C1)C32 (configuration not stated) | nt | i | i | i | 59.5
COc1cccc(NC(=O)Cn2c(=O)n(C)c(=O)c3sc4c(c32)COC(C)(C)C4)c1 | i | i | i | i | 44
Cc1ccccc1-c1cc(C(=O)NCc2ccc(OC(F)(F)F)cc2)nn1CC1CC(c2cccc([N+](=O)[O-])c2)=NO1 (configuration not stated) | nt | i | i | i | i
Cc1ccc(NC2=CC(=NS(=O)(=O)c3cccs3)c3ccccc3C2=O)cc1 | nt | nt | nt | 22 | nt
CC1=NNC(=O)C1CCC(=O)NN=Cc1ccccc1 (configuration not stated) | nt | nt | nt | i | nt
Nn1cnnc1NN=Cc1ccccc1C(F)(F)F | nt | nt | nt | i | nt
C#Cc1ccc([C@@H]2C=C(C(=O)N3CCOCC3)O[C@H](OCC)[C@H]2CCCO)cc1 | nt | i | i | 27 | i
CC(=O)c1ccc(NC(=O)[C@@H]2CCCN2C(=O)OC(C)(C)C)cc1 | i | i | i | i | 56.2
CCC(Sc1nc2ccccc2[nH]1)C(=O)Nc1ccc(NC(C)=O)cc1 (configuration not stated) | i | i | i | i | i
Nc1ccc(C(=O)n2c3ccccc3c3ccccc32)cc1 | i | i | i | 28 | nt
Cc1ccccc1-c1cc(C(=O)NCc2cccc(C(F)(F)F)c2)nn1CC1CC(c2cccc([N+](=O)[O-])c2)=NO1 (configuration not stated) | nt | i | i | 35 | i
O=C(O)CN1C(=O)/C(=C\c2cc(Br)ccc2OCc2ccc(Cl)cc2Cl)SC1=S | i | nt | nt | nt | 86
NC(=O)c1ccc(C=NO)nc1 | nt | nt | nt | i | nt
CCOc1cc(C=NO)cc(Br)c1OC | nt | nt | nt | i | nt
COc1cc(C=NNC(=O)c2nnn(-c3nonc3N)c2C(C)C)ccc1O | nt | nt | nt | i | nt
CCN1CCN(c2ncnc3c2cnn3-c2ccc(Cl)cc2)CC1 | nt | i | i | i | 38
O=C(Nc1ccc(S(=O)(=O)O)cc1)c1ccc2c(c1)S(=O)(=O)c1ccccc1C2=O | nt | i | i | i | i
SMILES | NSD2 inh | LEDGF integ inh | TDP2 absorb | UCH37 inh | Casp6 inh
O=C(c1ccccc1)N1CCN(C(=O)c2cc3ccccc3o2)CC1 | i | i | i | 27 | nt
C#Cc1ccc([C@H]2C=C(C(=O)N3CCOCC3)O[C@@H](OCC)[C@@H]2CCCO)cc1 | nt | i | i | i | i
CCN1CCN(CCCNC(=O)C2CCCN(c3nnc(-n4cccc4)s3)C2)CC1 (configuration not stated) | i | i | i | 23 | nt
COC(=O)C(c1ccccc1)C(CC(=O)c1ccccc1)c1ccccc1 (configuration not stated) | i | i | i | nt | nt
COc1ccccc1NC(=O)C(=N\O)/C(C)=N/O | i | i | i | nt | 39
Cc1nnc(SCC(=O)N(C)C2CCCCC2)n1C | i | i | i | i | 55
CSc1ccc(/C=C(\C(=O)O)c2ccc(S(=O)(=O)N3CCCCC3)s2)cc1 | i | i | i | i | 43.6
O=C(NC1CCCCC1)N[C@H]1C=C[C@@H](CC(=O)N2CCOCC2)O[C@@H]1CO | nt | nt | nt | nt | 37
COC(=O)C1C(O)C(C)C(O)C(C)(O)/C=C\C=C(/C)C(=O)Nc2c(C)c(OC(C)=O)c3c(c2O)C(=O)C(C)=C2OCOC(=C23)/C(C)=C/C(C)(O)C(O)C(C)C1O (configuration not stated) | i | i | i | nt | 57
CCn1ncc(C=NNC(=O)c2ccc3c(c2)c(C)c(C)n3Cc2ccccc2)c1C | nt | nt | nt | i | nt
CC(=NOCC(=O)Nc1ccc(F)c(F)c1F)c1cc2ccccc2o1 | nt | nt | nt | i | nt
O=C(NN=C1CC2C=CCC12)c1ccco1 (configuration not stated) | nt | nt | nt | i | nt
COc1ccc(NC(=O)CN(C)S(=O)(=O)c2ccc(Br)s2)cc1OC | i | i | i | i | i
Cc1ccc(S(=O)(=O)CCC(=O)NC2CCCCC2)cc1 | i | i | i | i | i
CCOc1ccc(S(=O)(=O)Nc2ccc(C(=O)N/N=C/c3c(C)nn(-c4ccccc4)c3N3CCCC3)cc2)cc1 | i | i | i | nt | 62
CCN(CC)c1nc(N)c2c(N)nc(OC)cc2c1C#N | nt | i | i | i | 51
O=C(Nc1ccc(Cl)cc1)c1ccc2c(c1)S(=O)(=O)c1ccccc1C2=O | nt | i | i | 28 | i
O=C1CCn2c1c(O)c1ccccc1c2=O | i | i | i | nt | 95.1
CCNc1nc(-c2cc(C)n(Cc3ccco3)c2C)cs1 | i | i | i | i | 51
O=C1C(=O)c2ccccc2C(O)=C1CCCCl | 106 | nt | nt | nt | nt
COc1cc(/C=C2/SC(=S)NC2=O)ccc1OS(=O)(=O)c1ccc(C)cc1 | nt | nt | nt | i | nt
COc1ccc(OC)c(S(=O)(=O)Nc2cccc3c(O)cccc23)c1 | i | i | i | i | i
CC(Cl)c1cc(-c2ncc(C(F)(F)F)cc2Cl)no1 (configuration not stated) | i | i | i | 30 | i
Cc1onc(-c2ccc(Cl)cc2Cl)c1-c1csc(N/N=C/c2ccccc2Cl)n1 | i | i | i | nt | 38.5
